Data set [1] can be described thus: Dissociation constant, pKa of the compound. In kind it is physicochemical. In a few lines:
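Potentiometric cosolvent titration in 0.15 mol/L KCl, pH 2.0-11.0, 25 °C, methanol as cosolvent in varying portions; titrants 0.5 mol/L KOH and HCl.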

Data set [2] deals with Rattus norvegicus. Put plainly: Inhibition of pentagastrin-stimulated acid secretion in perfused Ghosh Schild rat stomach at 1 umol/kg, intraduodenal. Details: scale not given: the % may be the effect or the level left. In kind it is functional. The procedure, abridged: (§1)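 Anaesthetised rat with perfused stomach: 37 °C saline at 0.5 mL/min. Effluent titrated to pH 7 with 0.01 N NaOH in 15-min fractions. Secretion driven by continuous iv pentagastrin, 1 µg/kg (1.65 mL/h). Compound given intraduodenally in 2.5 mL/kg volume 60 min after infusion start. Body temperature held at 37.8-38 °C.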

A short description of data set [3]: Distribution coefficient, log D of the compound. Type of data set: physicochemical. Conditions: octanol/water. In a few lines:
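Distribution between 1-octanol and aqueous KCl measured by potentiometric titration over pH 2.0-11.0 at 25 °C.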

The species entered for a further data set is Sus scrofa. The data set can be described thus: (§2) Inhibition of H+/K+ ATPase in hog gastric mucosa. In kind it is tissue-based. The procedure, abridged: (§3)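 Hog gastric mucosa H+/K+-ATPase (0.5-1 µg/100 µL, with nigericin 1:1) in 4 mM Pipes/8 mM Tris pH 7.4, 0.25 M sucrose, 1 mM MgCl2, stimulated by 1 mM KCl. Compound 1e-4 to 1e-9 M final from DMSO stocks. Started with 1 mM Na-ATP, 30 min room temperature. Phosphate read by malachite green at 680 nm after 15 min.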

The subject of another data set is Gastric gland. The data set can be described thus: Inhibition of acid secretion in rabbit intact gastric glands assessed as […] accumulation. In kind it is functional, tissue-based. To be noted: Oryctolagus cuniculus. The procedure, abridged:
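Isolated gastric glands in Krebs-Henseleit with 2 mg/mL rabbit serum albumin and 2 mg/mL glucose. Incubated 30 min at 37 °C, shaking, with 0.125 µM 14C-aminopyrine at pH 7.4, stimulated by 1 mM dibutyryl cAMP, inhibitor 3 nM-100 µM. Stopped by centrifugation. Accumulation taken from pellet/supernatant radioactivity ratio. IC50 from fitted inhibition equation.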

A short description of data set [4]: as §2. In kind it is tissue-based, Sus scrofa. The procedure, abridged: as §3
In data set [5] the test system is Rattus norvegicus. The data set can be described thus: Inhibition of pentagastrin-stimulated acid secretion in perfused Ghosh Schild rat stomach at 0.3 umol/kg, intraduodenal. In kind it is functional. Further details: scale not given: the % may be the effect or the level left. In a few lines: as §1
The test system of data set [6] is Rattus norvegicus. The data set can be described thus: Inhibition of pentagastrin-stimulated acid secretion in perfused Ghosh Schild rat stomach at 3 umol/kg, intraduodenal. Details: scale not given: the % may be the effect or the level left. Type of data set: functional. The procedure, abridged: as §1

Calls of active or inactive are those of the source. No cut-off for these calls is given here.

With `COCCNC(=O)c1c(C)nc2c3c(c(C(=O)N(C)C)cn12)CCC(c1ccccc1)O3` (racemic), in data set [1], the pKa worked out at 4.38. This molecule displayed an Activity in the data set on Rattus norvegicus [2] of 54%. Further, in data set [3], the pH-dependent lipophilicity (logD) worked out at 1.95. In addition, in the data set listed under Sus scrofa, the outcome was inactive.

For `CNC(=O)c1cn2c(C)c(C)nc2c2c1CC[C@@H](c1ccccc1)O2`, the half-maximal inhibitory concentration (IC50) in the data set on Gastric gland was 2 µM. The same molecule had a pIC50 in data set [4] of 6.3. In the data set on Rattus norvegicus [5], the Activity is given as 62%.

For the molecule `Cc1nc2c3c(c(C(=O)N4CCC4)cn2c1C)CC[C@H](c1ccccc1)O3`, the IC50 in the data set on Gastric gland is 1.58 µM. Also, the Activity with Rattus norvegicus [6] is 37%. In addition, in data set [4], the negative-log IC50 (pIC50) was 5.1.

As for `Cc1nc2c3c(c(C(=O)N(C)C)cn2c1C)CCC(c1ccccc1F)O3` (racemic), the half-maximal inhibitory concentration (IC50) with Gastric gland is 0.631 µM. In data set [1], this molecule showed a pKa of 6.78. For the same molecule, the Activity with Rattus norvegicus [2] was found to be 73%. This molecule showed a pH-dependent lipophilicity (logD) in data set [3] of 2.8. The same molecule returned a pIC50 in data set [4] of 5.9.

Take `Cc1nc2c3c(c(C(=O)NC4CC4)cn2c1C)CC[C@H](c1ccccc1)O3`: the IC50 in the data set on Gastric gland is 2 µM. Besides, the Activity with Rattus norvegicus [6] was found to be 40%. Moreover, the pIC50 in data set [4] amounted to 5.1.

Consider `Cc1nc2c3c(c(C(=O)N4CC(O)C4)cn2c1C)CCC(c1ccccc1)O3` (racemic), for which the concentration for half-maximal inhibition (IC50) in the data set with Gastric gland is 63.1 µM. This molecule displayed a pKa in data set [1] of 6.63. This molecule also gave an Activity in the data set with Rattus norvegicus [6] of 54%. In data set [3], this molecule yielded a logD of 2.19. Also, the pIC50 in data set [4] is recorded as 5.9.

As to `CCc1c(C)nc2c3c(c(C(=O)N(C)C)cn12)CC[C@H](c1ccccc1)O3`, the half-inhibitory concentration (IC50) in the data set on Gastric gland was 10 µM. The Activity in the data set with Rattus norvegicus [6] came out at 20%. This molecule showed a pIC50 in data set [4] of 4.4.

As to `CNC(=O)c1cn2c(C)c(C)nc2c2c1CC[C@H](c1ccccc1)O2`, the IC50 in the data set on Gastric gland is 5.01 µM. For the same molecule, in the data set on Rattus norvegicus [6], the Activity stood at 38%. The molecule further had a negative-log IC50 (pIC50) in data set [4] of 4.4.

Take `Cc1nc2c3c(c(C(=O)N(C)C)cn2c1C(=O)N(C)C)CCC(c1ccccc1)O3` (racemic): the pKa in data set [1] is 4.51. In the data set on Rattus norvegicus [2], this molecule had an Activity of 26%. The molecule also registered a logD in data set [3] of 1.69. For the same molecule, the outcome in the data set listed under Sus scrofa was inactive.

Consider `CC(=O)c1c(C)nc2c3c(c(C(=O)N(C)C)cn12)CC[C@H](c1ccccc1)O3`, for which, in the data set on Gastric gland, the outcome was inactive. The same molecule had an Activity in the data set with Rattus norvegicus [6] of 31%. This molecule had a pIC50 in data set [4] of under 4.

Turning to `Cc1nc2c3c(c(C(=O)N(C)C)cn2c1C)CC[C@H](c1ccccc1)O3`, in the data set with Gastric gland, the IC50 is 2.51 µM. The same molecule had an Activity in the data set on Rattus norvegicus [6] of 36%. Further, the pIC50 in data set [4] stood at 5.4.

With `Cc1nc2c3c(c(C(=O)NS(C)(=O)=O)cn2c1C)CCC(c1ccccc1)O3` (racemic), the result in the data set with Gastric gland was inactive. In addition, in data set [1], the pKa was 2.5. In the data set with Rattus norvegicus [6], this molecule displayed an Activity of 38%. Further, the logD in data set [3] amounted to 1.9. The molecule further registered a pIC50 in data set [4] of 4.2.

With `Cc1nc2c3c(c(C(=O)O)cn2c1C)CCC(c1ccccc1)O3` (racemic), the IC50 with Gastric gland was 25.1 µM. The same molecule showed a pKa in data set [1] of 2.65. For the same molecule, the Activity in the data set on Rattus norvegicus [6] came to 15%. The logD in data set [3] stood at 0.7. The same molecule gave a pIC50 in data set [4] of 5.2.

On to `Cc1nc2c3c(c(C(N)=O)cn2c1C)CC[C@H](c1ccccc1)O3`, for which the IC50 in the data set with Gastric gland was 25.1 µM. Further, the Activity in the data set with Rattus norvegicus [6] amounted to 30%.

Consider `Cc1nc2c3c(c(C(=O)N(C)C)cn2c1C)CC[C@H](c1ccccc1F)O3`, for which the IC50 in the data set on Gastric gland was 0.398 µM. For the same molecule, in the data set with Rattus norvegicus [6], the Activity is 42%. For the same molecule, the pIC50 in data set [4] is 5.3.

Turning to `Cc1nc2c3c(c(C(=O)N(C)C)cn2c1C)CCC(c1cccs1)O3` (racemic), the half-inhibitory concentration (IC50) in the data set with Gastric gland is 0.631 µM. Also, the pKa in data set [1] stood at 6.64. For the same molecule, the Activity with Rattus norvegicus [2] was determined as 46%. Further, in data set [3], the log distribution coefficient (logD) amounted to 2.05. In addition, in data set [4], the negative-log IC50 (pIC50) was determined as 5.3.

For `Cc1nc2c3c(c(C(=O)N4CCCC4)cn2c1C)CC[C@H](c1ccccc1)O3`, the IC50 in the data set with Gastric gland is 2.51 µM. Further, in the data set on Rattus norvegicus [6], the Activity turned out to be 27%. For the same molecule, the pIC50 in data set [4] was determined as 4.5.

Consider `CON(C)C(=O)c1cn2c(C)c(C)nc2c2c1CC[C@H](c1ccccc1)O2`, for which the Activity in the data set on Rattus norvegicus [6] came to 20%. In data set [4], this molecule showed a negative-log IC50 (pIC50) of 4.5.

As for `Cc1nc2c3c(ccn2c1C)CCC(c1ccccc1)O3` (racemic), the 50% inhibitory concentration (IC50) with Gastric gland is 0.316 µM. Besides, the pKa in data set [1] was determined as 7.73. For the same molecule, in the data set with Rattus norvegicus [2], the Activity is on record as 26%. In addition, the pH-dependent lipophilicity (logD) in data set [3] was found to be 3.5. Besides, in data set [4], the pIC50 was 6.9.

On to `Cc1nc2c3c(c(C(=O)N(C)C)cn2c1Br)CC[C@H](c1ccccc1)O3`, for which, in the data set on Gastric gland, the IC50 was 31.6 µM. The molecule also showed an Activity in the data set on Rattus norvegicus [6] of 38%. In data set [4], this molecule yielded a negative logarithm of the IC50 (pIC50) of under 4.

For the molecule `CC#CC(=O)c1c(C)nc2c3c(c(C(=O)N(C)C)cn12)CCC(c1ccccc1)O3` (racemic), the result in the data set on Gastric gland was inactive. Also, the pKa in data set [1] was 3.2. The molecule further registered an Activity in the data set with Rattus norvegicus [2] of 43%. Besides, the logD in data set [3] was 3.2. The molecule further had a pIC50 in data set [4] of 6.2.

Regarding `CC(=O)c1c(C)nc2c3c(c(C(=O)N(C)C)cn12)CCC(c1ccccc1)O3` (racemic), the result in the data set with Gastric gland was inactive. The pKa in data set [1] was 3.73. Also, the Activity in the data set with Rattus norvegicus [2] was determined as 55%. Besides, the pH-dependent lipophilicity (logD) in data set [3] amounted to 2.55. Besides, the pIC50 in data set [4] is reported as under 4.

The pKa is the negative logarithm of the acid dissociation constant. The term logD denotes lipophilicity at a set pH, counting ionised and neutral species. Broadly, the IC50 is the midpoint of a concentration-inhibition curve. What is called pIC50 is the IC50 on a negative log10 scale, so that one unit is a factor of ten.

The record behind these values is ChEMBL document CHEMBL1138298, “Synthesis and evaluation of 7H-8,9-dihydropyrano[2,3-c]imidazo[1,2-a]pyridines as potassium-competitive acid blockers” (J Med Chem, 2007).
